# Measured values pooled from the literature.
# Each line is one published result; the experiments were not run side by side.
# Cell line: K562
# Observed: cell growth or viability
Structure (SMILES),test,setting,endpoint,result
C=C(NC(=O)C(=C)NC(=O)c1csc(C2=N[C@@H]3c4csc(n4)[C@H]4NC(=O)c5csc(n5)[C@H]([C@](C)(O)[C@@H](C)O)NC(=O)[C@H]5CSC(=N5)/C(=C/C)NC(=O)[C@H]([C@@H](C)O)NC(=O)c5csc(n5)[C@]3(CC2)NC(=O)[C@H](C)NC(=O)C(=C)NC(=O)[C@H](C)NC(=O)[C@H]([C@@H](C)CC)N[C@@H]2C=Cc3c([C@H](C)O)cc(nc3[C@H]2O)C(=O)O[C@@H]4C)n1)C(N)=O,,,EC50,0.6 µM
O=C(c1ccc(/C=C/c2n[nH]c3ccccc23)cc1)N1CCNCC1,,,GI50,~0.4 µM
Cc1nc(Nc2ncc(C(=O)Nc3c(C)cccc3Cl)s2)cc(N2CC[C@H](O)C2)n1,ATP luminescence,"10 µM, 72 h",inhibition,90%
O=C(Nc1ccc(OC(F)(F)Cl)cc1)c1cnc(N2CC[C@@H](O)C2)c(-c2cc[nH]n2)c1,ATP luminescence,72 h,EC50,0.005 µM
CN(C)CCNC(=O)c1ccc(-c2nc3ccc4[nH]ncc4c3c3c2CC(C)(C)CC3)cc1,resazurin,72 h,GI50,3.7 µM
FC(F)(F)c1cc(OCc2cc(-c3ccccn3)no2)c2ccccc2n1,MTS,72 h,IC50,> 100 µM
Cc1n[nH]c2ccc3nc(-c4ccc(C(=O)N(C)CCN(C)C)cn4)c4c(c3c12)CCCCC4,resazurin,72 h,GI50,> 10 µM
O=c1cc(OCc2cc(-c3ccccn3)no2)c2ccccc2o1,MTS,72 h,IC50,> 100 µM
Nc1ccccc1NC(=O)c1ccc(Cn2cnc3c(Nc4ccc(Cl)cc4)ncnc32)cc1,MTT,72 h,IC50,17.5 µM
O=C(NC1CC1)c1ccc(-c2nc3ccc4[nH]ncc4c3c3c2CCCC3)cc1,resazurin,72 h,GI50,4.1 µM
N#Cc1ccc(-c2cc(COc3cc(=O)oc4ccccc34)on2)cc1,MTS,72 h,IC50,> 100 µM
Nc1ccccc1NC(=O)c1ccc(Cn2cnc3c(Nc4ccc(Br)cc4F)ncnc32)cc1,MTT,72 h,IC50,30.1 µM
CCN(CC)CCNC(=O)c1ccc(-c2nc3ccc4[nH]ncc4c3c3c2CCCC3)cc1,resazurin,72 h,GI50,3.6 µM
FC(F)(F)c1cc(OCc2cc(-c3ccccc3)no2)c2ccccc2n1,MTS,72 h,IC50,> 100 µM
